Rows were chosen to be rich in hits. Some 6% of all compounds tested hit in one or more screens of this group.
EphB4 ephrin blk: EphB4-ephrin-B2 interaction antagonism; P54760; EphB4 LBD / TNYL-RAW-Alexa532 peptide, fluorescence polarization; inhibition, % at 7 µM; hit rate 0.15% among 97,000;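 active means inhibition above the screen-wide mean inhibition plus 3 SD, cut at about 15% in these data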;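 further: 0% = DMSO wells and 100% = excess unlabeled TNYL-RAW peptide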
tolC growth inh: blocks growth of E. coli BW25113 tolC mutant. OD615. growth inhibition, % at 10 µM (by protocol). hit rate 2.2% among 65,000. AID 573;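 active means growth inhibition at or above a cutoff equal to the mean over every tested compound plus 3 SD, cut at about 60% in these data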;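 further: growth measured after 20 h incubation at 37 °C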
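Test system: E. coli BW25113 ΔtolC::kan bacteria; incubation: 37 °C, 20 h exposure; medium: LB broth supplemented with 50 µg/mL kanamycin; read-out basis: percent growth inhibition; signal: A615 absorbance measurement; compound: 10 µM final, single dose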
PostGolgi ctrl: yeast control strain growth, post-Golgi counter-screen | efflux-deficient yeast background strain, growth absorbance A615, 16 h | inhibition, % at 10 µM | hit rate 5% among 98,000
PostGolgi yeast: growth inhibition of a yeast mutant, post-Golgi transport screen | inhibition, % at 10 µM | post-Golgi transport phenotypic cell assay | hit rate 0.9% among 98,000;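 further: yeast cells grown in 1536-well plates; yeast grown about 18 h at 30C before absorbance read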
E coli WT exp: growth inhibitors of E. coli BW25113 wild type. hit rate 0.15% among 98,000. OD600 absorbance. AID 710. growth inhibition, % at 100 µM;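 active means growth inhibition above about 50% at one test dose, limit read from the data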;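 further: growth measured after 20 h incubation at 37 °C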
* = called active by the depositor; / = no result shown. Unless noted, no stated cut-off is given here; in the data, active means inhibition above about 30%; inactive means the rest.

SMILES	EphB4 ephrin blk	tolC growth inh	PostGolgi ctrl	PostGolgi yeast	E coli WT exp
CCOC(=O)c1c(CN2CCCCC2)n(C)c2cc(Br)c(O)cc12	-2	/	0	-3	-1
CC1CCN(Cc2nc3c(c(=O)n(C)c(=O)n3C)n2CCN2CCOCC2)CC1	/	-14	/	/	/
O=C1NC2(Nc3ccccc31)C(=O)Nc1ccccc12 (centres undefined)	3	-3	14	44*	-6
COC(=O)Nc1sc2c(c1C(=O)NC1CC1)CCCCCC2	-6	/	8	8	1
Clc1ccc(-n2c(SC/C=C/c3ccccc3)nnc2-c2cccnc2)cc1	-3	/	35*	-7	-18
N#Cc1c(N)n(CCc2ccc(F)cc2)c2nc3ccccc3nc12	7	/	5	-2	-5
Cc1cccc(C)c1NC(=O)N1CCC(n2cnc3ccccc32)CC1	-4	-4	-4	14	5
CC(Oc1ccc(Cl)cc1Cl)C(=O)Nc1cccnc1 (centres undefined)	-1	/	/	/	/
O=S(=O)(Nc1cccc2ncccc12)c1cccs1	/	99*	25	11	-2
Cc1ccc(OC(C)C(=O)Nc2ccc(S(=O)(=O)Nc3cc(C)on3)cc2)cc1 (centres undefined)	2	/	33*	2	5
COc1ccc(C(O)(C(=O)NNc2ccc(C)cc2)c2cccs2)cc1 (centres undefined)	-2	/	-6	22	9
COc1cc(CN2CCN(c3ccc(C)cc3)CC2)cc([N+](=O)[O-])c1O	-6	/	9	92*	-4
Cc1ccccc1CSc1nc2n(n1)C(c1cccs1)C1=C(CCCC1=O)N2 (centres undefined)	-3	100*	9	-15	-12
Cn1c(/C=C/c2ccc([N+](=O)[O-])o2)nc2ccccc2c1=O	1	/	41*	62*	65*
COCCN(C(=O)CSc1nnc(Nc2ccccc2F)s1)c1c(N)n(Cc2ccccc2)c(=O)[nH]c1=O	13	/	-3	-5	7
CCCOC(=O)c1ccc(-c2c(C)noc2-c2ccc(OC)cc2O)o1	3	99*	29	4	-6
Cc1ccc(C)c(NC(=O)c2nnn(Cc3ccccc3C)c2N)c1	3	28	33*	-4	-7
COc1cccc(C(=O)Nc2nnc(-c3cccs3)o2)c1	-5	69*	39*	-8	80*
CCOCCn1c(N2CCN(c3ccccc3)CC2)nc2c1c(=O)n(C)c(=O)n2C	/	-2	9	-1	3
C=C(C)COc1ccc(-c2nc(N)nc(C)c2Oc2ccccc2OC)c(O)c1	-5	-19	25	2	-2
COc1ccc(Cn2c(-c3ccco3)nc3oc4cc(OC)ccc4c(=O)c3c2=O)cc1	6	86*	13	3	-23
CC(C)CCN(C(=O)Nc1ccccc1)C(C)c1cccs1 (centres undefined)	-4	/	14	3	-10
COC(=O)c1ccccc1NC(=O)CSc1nnc(-c2ccc(OC)cc2)n1C	8	/	/	/	/
CC(C)Cn1c(-c2cccs2)nc2nc3ccccc3nc21	-2	37	38*	-1	3
Cc1ccc(NC(=O)CCSc2nnnn2-c2ccc3c(c2)OCO3)cc1C	-7	53	16	-1	-13
SMILES	EphB4 ephrin blk	tolC growth inh	PostGolgi ctrl	PostGolgi yeast	E coli WT exp
NC(=O)CNC(=O)[C@@H]1CC2(CC(c3ccc(Cl)cc3)=NO2)CN1C(=O)c1ccccc1 (some centres undefined)	3	/	16	-4	0
Cc1ccc2c(c1)c1ncnc(N3CCN(c4ccccc4)CC3)c1n2C	4	64*	53*	17	-8
COC(=O)c1c(NC(=O)c2nc3nc(C)cc(C(F)F)n3n2)sc2c1CCC2	1	/	34*	10	-14
CCOc1ccc2[nH]c3c(N4CCN(c5ccccn5)CC4)ncnc3c2c1	9	66*	10	18	-11
O=C(CCCn1c(=O)[nH]c2cc(Cl)ccc2c1=O)NCCC1=CCCCC1	0	/	6	7	-5
CN1CCN(CC(=O)N2c3ccccc3C(=O)Nc3cccnc32)CC1	/	13	/	/	/
CCC(=O)N(CCC(c1ccccc1)c1ccco1)Cc1cccs1 (centres undefined)	-2	/	48*	-16	3
CCCCNC(=O)N(O)C1N(CCCC)C(=O)N(CC(=O)OC)C1(C)C (centres undefined)	4	/	/	/	/
COC(=O)c1[nH]c2ccc(C)cc2c1NC(=O)CN1CCCc2ccccc21	1	17	48*	-2	5
CC(=O)C1=C(O)C(=O)N(c2ccc(C)cc2)C1c1ccccn1 (centres undefined)	6	/	/	/	/
c1ccc(C(Cc2nc(-c3ccncc3)no2)c2ccccc2)cc1	2	41	35*	-5	8
CCOCCn1c(CN(Cc2ccccc2)Cc2ccccc2)nc2c1c(=O)n(C)c(=O)n2C	-5	68*	24	2	-17
O=C1c2cnc3nc(SCc4ccccc4)nn3c2CC2c3ccccc3CCN12 (centres undefined)	-2	/	96*	68*	2
N#Cc1c(N)c(C#N)c(-c2ccc3c(c2)OCO3)c2c1CCCC2	/	16	19	6	-7
Cc1ccc(NC(CNS(=O)(=O)c2ccc(Cl)cc2)c2ccccc2)cc1 (centres undefined)	2	/	31*	-1	-12
Cc1cccc(N2CCN(C(=O)COc3cc(=O)n(C)c4ccccc34)CC2C)c1 (centres undefined)	/	4	/	/	/
COc1cc(-c2nnc(COC(=O)c3c4c(nc5ccccc35)CCCC4)o2)cc(OC)c1OC	-9	/	23	-2	-28
CC(NC(=O)NCc1cccnc1)(C(F)(F)F)C(F)(F)F	0	8	11	0	5
Cc1ccc(-c2csc3ncnc(N4CCN(C(=O)c5ccccc5)CC4)c23)cc1	3	/	32*	7	-12
CCOC(=O)C1=C(C)NC(SCC(=O)Nc2cc(C)on2)=C(C#N)C1c1cccs1 (centres undefined)	-4	94*	-18	6	-1
Cc1cccc(N(C)C(=O)CCS(=O)(=O)c2cccc3nonc23)c1	/	-2	-5	26	3
Cc1ccccc1-n1nnnc1SC1CCOC1=O (centres undefined)	/	-5	35*	-2	3
O=C(C1CCCO1)N1CCN(c2c3c(nc4cc(-c5ccc(F)cc5)nn24)CCC3)CC1 (centres undefined)	0	4	19	-2	-1
O=C(NCc1ccccc1)C1C2C=CC3(CN(Cc4cccnc4)C(=O)C13)O2 (centres undefined)	-1	-12	4	6	7
Cc1[nH]nc(N=CC2=C(O)CC(C)(C)CC2=O)c1-c1ccccc1	7	-5	15	3	-2
Cc1cc(C(=O)CSc2nnc(N)s2)c(C)n1CCc1ccc(Cl)cc1	0	39	41*	3	-14
COc1cccc(C(=O)Nc2nnc(-c3ccc(F)cc3)o2)c1	/	16	/	/	/
COC(=O)c1ccc(Cl)c(NC(=O)NC23CC4CC(CC(C4)C2)C3)c1	-2	/	31*	16	-13
CCc1nn(-c2ccccc2)c2c1-c1cc(OC)c(OC)cc1C1(N2)C(=O)Nc2ccccc21 (centres undefined)	0	/	6	24	2

Source: PubChem BioAssay (several laboratories)
